Results from publication PMC4161153 (Journal of Medicinal Chemistry, 2014).

How the values were obtained:
[1] = Chemical stability of the free base; assay type: physicochemical; settings: rapid formation of overoxidized 3-ol derivative 5 via autoxidation
[2] = target: T1, human TLR8 (Homo sapiens, UniProt Q9NR97); test: Human TLR8-specific reporter gene assay; assay type: cell-based; settings: HEK293 cells, NF-κB induction
T1 sequence (Q9NR97 27-1041): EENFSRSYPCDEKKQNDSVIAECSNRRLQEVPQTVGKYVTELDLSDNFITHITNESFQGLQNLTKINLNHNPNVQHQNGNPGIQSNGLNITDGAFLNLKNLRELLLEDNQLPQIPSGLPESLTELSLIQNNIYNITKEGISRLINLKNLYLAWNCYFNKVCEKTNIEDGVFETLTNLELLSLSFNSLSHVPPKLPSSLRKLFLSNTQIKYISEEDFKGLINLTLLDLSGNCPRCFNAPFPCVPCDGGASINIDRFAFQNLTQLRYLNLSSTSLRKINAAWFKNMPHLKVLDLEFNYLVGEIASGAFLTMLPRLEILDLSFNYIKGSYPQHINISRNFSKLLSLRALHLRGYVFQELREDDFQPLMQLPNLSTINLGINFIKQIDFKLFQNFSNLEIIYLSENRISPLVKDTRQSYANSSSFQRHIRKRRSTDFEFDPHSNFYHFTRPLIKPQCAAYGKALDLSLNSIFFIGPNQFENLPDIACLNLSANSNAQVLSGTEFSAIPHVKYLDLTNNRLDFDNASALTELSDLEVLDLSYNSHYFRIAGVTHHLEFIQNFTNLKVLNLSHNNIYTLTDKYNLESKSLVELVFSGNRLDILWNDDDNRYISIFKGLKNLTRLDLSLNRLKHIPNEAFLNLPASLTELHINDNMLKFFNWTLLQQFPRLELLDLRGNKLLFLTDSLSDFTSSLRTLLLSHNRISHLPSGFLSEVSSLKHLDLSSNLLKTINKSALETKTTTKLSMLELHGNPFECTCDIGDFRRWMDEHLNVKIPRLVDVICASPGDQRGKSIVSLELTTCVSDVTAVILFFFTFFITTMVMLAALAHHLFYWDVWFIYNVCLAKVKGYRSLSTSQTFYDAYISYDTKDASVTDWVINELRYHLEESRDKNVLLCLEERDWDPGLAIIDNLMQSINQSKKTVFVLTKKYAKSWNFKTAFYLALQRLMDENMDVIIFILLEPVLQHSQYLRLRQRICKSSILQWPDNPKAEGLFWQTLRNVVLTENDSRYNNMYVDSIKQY

[3] = system: natural killer lymphocytes; test: CD69 upregulation by flow cytometry in whole human blood; assay type: cell-based; settings: overnight 37 °C, CD3–CD56+ cells, Figure 4
Procedure, shortened: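 Heparin-anticoagulated whole blood from healthy volunteers was incubated overnight at 37 °C with graded concentrations of test compound, a TLR7-agonist reference or medium. Cells were stained for 30 min at 37 °C in the dark with CD3-PE, CD56-APC and CD69-PE-Cy7. Erythrocytes were lysed and leukocytes fixed in one step. CD69 was read on CD3⁻CD56⁺ NK cells from 100,000 gated events.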

CCCCC1C(N)=Nc2ccccc21.Cl (stereo not drawn) [Compound 4]
Stability of the compound (free base) [1]: exceedingly unstable

Nc1nc2ccccc2n1Cc1ccccc1 [Compound 8d, 1-Benzyl-1H-benzo[d]imidazol-2-amine]
hTLR8 Agonistic Activity (EC50) [2]: neither 8d nor 8f were active

NCc1cccc(Cn2c(N)nc3ccccc32)c1 [Compound 8f, 1-(3-(Aminomethyl)benzyl)-1H-benzo[d]imidazol-2-amine]
hTLR8 Agonistic Activity (EC50) [2]: neither 8d nor 8f were active

CCCCOC(=O)n1c(N)nc2ccccc21 [Compound 9, Butyl 2-amino-1H-benzo[d]imidazole-1-carboxylate]
hTLR8 Agonistic Activity (EC50) [2]: completely abrogated activity

CCCCCn1c(NC(C)=O)nc2ccccc21 [Compound 10, N-(1-Pentyl-1H-benzo[d]imidazol-2-yl)acetamide]
hTLR8 Agonistic Activity (EC50) [2]: completely abrogated activity

CCCCCn1c(N)nc2c(C)cccc21 [Compound 31a, 4-Methyl-1-pentyl-1H-benzo[d]imidazol-2-amine]
CD69 upregulation in NK lymphocytes [3]: complete absence of CD69 upregulation

CCCCCn1c(N)nc2c(-c3ccccc3)cccc21 [Compound 31l, 1-Pentyl-4-phenyl-1H-benzo[d]imidazol-2-amine]
hTLR8 Agonistic Activity (EC50) [2]: abrogated activity

CCCCCn1c(N)nc2c(Cc3ccccc3)cccc21 [Compound 31m, 4-Benzyl-1-pentyl-1H-benzo[d]imidazol-2-amine]
hTLR8 Agonistic Activity (EC50) [2]: abrogated activity

CCCCCn1c(N)nc2c(OCc3ccccc3)cccc21 [Compound 35, 4-Benzyloxy-1-pentyl-1H-benzoimidazol-2-ylamine]
hTLR8 Agonistic Activity (EC50) [2]: abrogated activity
